Measured values reported in ChEMBL document CHEMBL4257524, “Design and synthesis of conformationally constraint Dyrk1A inhibitors by creating an intramolecular H-bond involving a benzothiazole core” (Medchemcomm, 2018).

Experiments:
[1] = target: T1, Dual specificity tyrosine-phosphorylation-regulated kinase 1B (Homo sapiens, UniProt Q9Y463); assay: Inhibition of full length recombinant human GST-tagged Dyrk1B expressed in baculovirus expression system at 0.5 uM using KKISGRLSPIMTEQ-NH2 peptide as substrate in presence of [gamma-32P]-ATP relative to control
How it was run: (§1)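 Dyrk1B kinase assay with ATP at 15 μM. Single-point % inhibition measured at 0.5 μM, and IC50 determined. Values are means of at least two independent experiments, each run in duplicate, with standard deviation <10%.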
Target sequence in this assay (Q9Y463 whole entry, looked up): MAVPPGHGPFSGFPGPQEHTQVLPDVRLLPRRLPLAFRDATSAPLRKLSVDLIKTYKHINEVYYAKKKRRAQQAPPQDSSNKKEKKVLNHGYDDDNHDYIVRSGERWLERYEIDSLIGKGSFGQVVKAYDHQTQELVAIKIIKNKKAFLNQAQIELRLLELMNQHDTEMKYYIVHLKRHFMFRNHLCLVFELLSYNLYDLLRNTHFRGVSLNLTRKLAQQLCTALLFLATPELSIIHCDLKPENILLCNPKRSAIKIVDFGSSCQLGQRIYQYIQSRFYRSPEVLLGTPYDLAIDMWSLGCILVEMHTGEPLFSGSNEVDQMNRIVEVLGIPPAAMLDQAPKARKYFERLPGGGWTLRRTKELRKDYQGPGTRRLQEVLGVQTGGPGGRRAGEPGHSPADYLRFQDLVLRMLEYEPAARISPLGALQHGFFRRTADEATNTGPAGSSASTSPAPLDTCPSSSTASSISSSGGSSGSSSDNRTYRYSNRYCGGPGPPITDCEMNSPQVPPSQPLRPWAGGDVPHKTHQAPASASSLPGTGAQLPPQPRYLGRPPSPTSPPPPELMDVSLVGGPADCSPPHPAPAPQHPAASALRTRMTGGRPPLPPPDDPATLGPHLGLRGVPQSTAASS

[2] = target: T2, Dual specificity tyrosine-phosphorylation-regulated kinase 1A (Homo sapiens, UniProt Q13627); assay: Inhibition of recombinant human N-terminal His6-tagged Dyrk1A catalytic domain expressed in Escherichia coli BL21 (DE3) using KKISGRLSPIMTEQ-NH2 peptide as substrate in presence of [gamma-32P]-ATP
[3] = target: T1, Dual specificity tyrosine-phosphorylation-regulated kinase 1B; assay: Inhibition of full length recombinant human GST-tagged Dyrk1B expressed in baculovirus expression system using KKISGRLSPIMTEQ-NH2 peptide as substrate in presence of [gamma-32P]-ATP; how it was run: as §1
Target sequence in this assay (Q9Y463 whole entry): as the sequence (Q9Y463 whole entry, looked up) above

[4] = target: Myosin light chain kinase, smooth muscle (Homo sapiens) (UniProt Q15746); assay: Inhibition of full length recombinant human GST-tagged MLCK expressed in baculovirus expression system at 5 uM relative to control
Myosin light chain kinase, smooth muscle (Homo sapiens), sequence (Q15746 whole entry): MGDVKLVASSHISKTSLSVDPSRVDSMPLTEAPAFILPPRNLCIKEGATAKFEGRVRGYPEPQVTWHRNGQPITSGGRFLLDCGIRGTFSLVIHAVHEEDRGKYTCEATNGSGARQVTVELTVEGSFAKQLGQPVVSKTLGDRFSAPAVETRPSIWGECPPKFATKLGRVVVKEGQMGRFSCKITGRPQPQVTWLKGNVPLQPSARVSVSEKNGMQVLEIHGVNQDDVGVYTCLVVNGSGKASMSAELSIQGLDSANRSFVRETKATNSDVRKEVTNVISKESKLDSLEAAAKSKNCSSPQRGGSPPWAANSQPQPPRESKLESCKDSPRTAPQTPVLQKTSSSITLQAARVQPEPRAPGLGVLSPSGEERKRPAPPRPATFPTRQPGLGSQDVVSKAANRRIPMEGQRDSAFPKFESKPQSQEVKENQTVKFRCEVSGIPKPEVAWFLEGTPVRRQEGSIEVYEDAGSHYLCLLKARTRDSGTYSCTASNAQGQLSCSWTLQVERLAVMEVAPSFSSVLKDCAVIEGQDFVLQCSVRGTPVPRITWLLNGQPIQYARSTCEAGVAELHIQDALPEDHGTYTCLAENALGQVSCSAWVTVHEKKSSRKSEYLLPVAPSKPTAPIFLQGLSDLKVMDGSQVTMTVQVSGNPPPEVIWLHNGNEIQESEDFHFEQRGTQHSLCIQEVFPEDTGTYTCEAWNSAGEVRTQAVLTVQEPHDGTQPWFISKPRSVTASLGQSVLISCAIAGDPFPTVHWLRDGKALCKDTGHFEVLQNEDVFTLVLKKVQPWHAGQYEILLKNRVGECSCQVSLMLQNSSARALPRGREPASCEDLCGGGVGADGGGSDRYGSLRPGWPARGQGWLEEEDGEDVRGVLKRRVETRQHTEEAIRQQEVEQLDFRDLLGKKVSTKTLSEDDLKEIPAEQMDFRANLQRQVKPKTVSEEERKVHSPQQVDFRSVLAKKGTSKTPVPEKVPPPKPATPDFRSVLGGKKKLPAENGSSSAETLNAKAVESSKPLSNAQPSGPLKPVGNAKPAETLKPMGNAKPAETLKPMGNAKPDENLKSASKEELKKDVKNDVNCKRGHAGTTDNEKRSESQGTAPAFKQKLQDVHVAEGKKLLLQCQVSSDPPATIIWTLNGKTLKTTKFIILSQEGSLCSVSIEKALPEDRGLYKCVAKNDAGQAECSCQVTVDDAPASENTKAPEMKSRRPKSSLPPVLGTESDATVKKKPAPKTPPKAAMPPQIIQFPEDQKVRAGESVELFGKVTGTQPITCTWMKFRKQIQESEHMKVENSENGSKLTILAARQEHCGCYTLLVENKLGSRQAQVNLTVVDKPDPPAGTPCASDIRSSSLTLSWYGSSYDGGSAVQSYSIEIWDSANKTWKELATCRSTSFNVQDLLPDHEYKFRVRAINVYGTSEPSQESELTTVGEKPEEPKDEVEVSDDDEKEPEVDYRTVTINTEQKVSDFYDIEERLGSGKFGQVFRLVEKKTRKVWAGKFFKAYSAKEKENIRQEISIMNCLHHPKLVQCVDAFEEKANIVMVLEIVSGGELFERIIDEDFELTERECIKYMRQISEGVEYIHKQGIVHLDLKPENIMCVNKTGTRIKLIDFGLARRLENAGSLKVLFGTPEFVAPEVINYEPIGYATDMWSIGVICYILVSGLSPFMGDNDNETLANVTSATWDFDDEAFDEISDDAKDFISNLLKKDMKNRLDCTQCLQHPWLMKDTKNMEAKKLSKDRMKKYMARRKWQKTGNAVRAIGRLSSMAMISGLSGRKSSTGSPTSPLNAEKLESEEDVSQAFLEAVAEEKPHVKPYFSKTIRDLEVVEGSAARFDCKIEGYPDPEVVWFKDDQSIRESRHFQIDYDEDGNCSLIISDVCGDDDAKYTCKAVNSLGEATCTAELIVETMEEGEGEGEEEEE
How it was run: (§2)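 Kinase panel run at a single 5 μM inhibitor concentration with ATP at 100 μM. Activity expressed as % inhibition. Values are means of at least two duplicates.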

[5] = target: BDNF/NT-3 growth factors receptor (Homo sapiens) (UniProt Q16620); assay: Inhibition of recombinant human His-tagged NTRK2 expressed in baculovirus expression system at 5 uM relative to control; how it was run: as §2
[6] = target: Homeodomain-interacting protein kinase 1 (Homo sapiens) (UniProt Q86Z02); assay: Inhibition of recombinant human GST-tagged HIPK1 expressed in baculovirus expression system at 5 uM relative to control; how it was run: as §2
Homeodomain-interacting protein kinase 1 (Homo sapiens), sequence (Q86Z02 whole entry, looked up, canonical isoform): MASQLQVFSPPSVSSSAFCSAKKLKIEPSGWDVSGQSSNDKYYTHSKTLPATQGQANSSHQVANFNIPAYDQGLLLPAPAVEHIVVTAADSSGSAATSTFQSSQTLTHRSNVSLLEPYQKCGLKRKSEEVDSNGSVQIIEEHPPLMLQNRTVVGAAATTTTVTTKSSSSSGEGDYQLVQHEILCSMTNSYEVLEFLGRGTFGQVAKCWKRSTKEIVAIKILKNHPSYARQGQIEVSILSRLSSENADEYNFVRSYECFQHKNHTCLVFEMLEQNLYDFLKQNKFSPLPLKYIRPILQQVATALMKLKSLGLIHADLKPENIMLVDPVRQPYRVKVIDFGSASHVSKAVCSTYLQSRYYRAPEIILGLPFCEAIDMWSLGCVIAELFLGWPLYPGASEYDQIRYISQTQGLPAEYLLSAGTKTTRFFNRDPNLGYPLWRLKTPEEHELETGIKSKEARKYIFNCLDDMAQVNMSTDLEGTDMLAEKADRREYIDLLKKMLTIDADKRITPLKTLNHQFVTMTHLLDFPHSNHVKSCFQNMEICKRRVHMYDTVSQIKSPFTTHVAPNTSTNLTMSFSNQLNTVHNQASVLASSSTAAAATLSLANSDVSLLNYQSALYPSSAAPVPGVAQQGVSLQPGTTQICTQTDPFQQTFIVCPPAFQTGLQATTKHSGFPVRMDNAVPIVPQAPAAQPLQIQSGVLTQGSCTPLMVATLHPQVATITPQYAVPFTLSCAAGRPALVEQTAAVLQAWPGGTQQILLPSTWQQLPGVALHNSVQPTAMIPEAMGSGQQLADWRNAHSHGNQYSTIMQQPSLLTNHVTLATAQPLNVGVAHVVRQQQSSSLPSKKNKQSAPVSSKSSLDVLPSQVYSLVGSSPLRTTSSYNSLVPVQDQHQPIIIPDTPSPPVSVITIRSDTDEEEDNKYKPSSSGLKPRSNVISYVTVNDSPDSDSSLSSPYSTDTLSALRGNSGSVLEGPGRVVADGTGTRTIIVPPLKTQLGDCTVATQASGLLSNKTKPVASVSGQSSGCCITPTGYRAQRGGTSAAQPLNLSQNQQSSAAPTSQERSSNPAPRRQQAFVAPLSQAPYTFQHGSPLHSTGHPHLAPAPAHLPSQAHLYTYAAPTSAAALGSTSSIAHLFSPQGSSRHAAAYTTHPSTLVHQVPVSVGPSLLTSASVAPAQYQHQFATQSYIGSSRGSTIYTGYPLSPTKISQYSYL

[7] = target: Casein kinase I isoform delta (Homo sapiens) (UniProt P48730); assay: Inhibition of full length recombinant human GST-tagged CK1delta expressed in baculovirus expression system at 5 uM relative to control; how it was run: as §2
Casein kinase I isoform delta (Homo sapiens), sequence (P48730 whole entry, looked up, the tested form may be a part, canonical isoform): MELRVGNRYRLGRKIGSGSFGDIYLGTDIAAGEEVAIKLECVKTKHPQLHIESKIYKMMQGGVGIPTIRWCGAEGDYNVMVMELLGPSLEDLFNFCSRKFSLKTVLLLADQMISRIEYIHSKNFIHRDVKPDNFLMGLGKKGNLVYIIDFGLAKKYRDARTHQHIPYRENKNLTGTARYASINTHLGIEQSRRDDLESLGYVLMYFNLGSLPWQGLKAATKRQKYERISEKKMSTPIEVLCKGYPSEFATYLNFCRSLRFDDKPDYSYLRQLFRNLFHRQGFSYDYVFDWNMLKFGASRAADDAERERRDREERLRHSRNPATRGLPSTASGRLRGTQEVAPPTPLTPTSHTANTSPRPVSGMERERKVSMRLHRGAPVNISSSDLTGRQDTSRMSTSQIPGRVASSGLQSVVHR

[8] = species on record: Homo sapiens; assay: Selectivity ratio of IC50 for recombinant GST-tagged human CLK1 to IC50 for recombinant human N-terminal His6-tagged Dyrk1A catalytic domain
[9] = species on record: Homo sapiens; assay: Selectivity ratio of IC50 for full length recombinant human GST-tagged Dyrk1B to IC50 for recombinant human N-terminal His6-tagged Dyrk1A catalytic domain
How it was run: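 Ratio of Dyrk1B IC50 to Dyrk1A IC50. Both IC50s determined with ATP at 15 μM, from means of at least two independent duplicate experiments.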

[10] = target: Cyclin-dependent kinase 5/CDK5 activator 1 (Homo sapiens) (UniProt Q00535+Q15078); assay: Inhibition of full length recombinant human GST-tagged CDK5/His-tagged p25 expressed in baculovirus expression system at 5 uM relative to control; how it was run: as §2
[11] = target: T3, Serine/threonine-protein kinase 17A (Homo sapiens) (UniProt Q9UEE5); assay: Inhibition of full length recombinant human GST-tagged STK17A expressed in baculovirus expression system at 5 uM relative to control; how it was run: as §2
T3 sequence (whole entry): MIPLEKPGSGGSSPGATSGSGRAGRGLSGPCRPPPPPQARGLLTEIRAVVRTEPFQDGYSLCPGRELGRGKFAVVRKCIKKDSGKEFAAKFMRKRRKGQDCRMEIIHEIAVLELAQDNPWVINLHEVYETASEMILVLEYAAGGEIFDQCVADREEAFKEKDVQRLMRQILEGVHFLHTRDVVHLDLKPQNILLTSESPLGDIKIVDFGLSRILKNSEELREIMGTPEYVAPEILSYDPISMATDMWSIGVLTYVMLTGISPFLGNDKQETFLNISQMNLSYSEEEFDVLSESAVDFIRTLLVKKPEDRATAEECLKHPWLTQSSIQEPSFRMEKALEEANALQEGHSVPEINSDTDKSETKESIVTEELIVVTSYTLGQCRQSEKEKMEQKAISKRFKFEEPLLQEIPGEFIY

[12] = target: T4, Dual specificity protein kinase CLK1 (Homo sapiens, UniProt P49759); assay: Inhibition of recombinant GST-tagged human CLK1 expressed in Escherichia coli using RSRSRSRSR peptide as substrate in presence of [gamma-32P]-ATP
How it was run: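 CLK1 IC50 determined in kinase assay with ATP at 15 μM.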

[13] = target: T5, Serine/threonine-protein kinase haspin (Homo sapiens) (UniProt Q8TF76); assay: Inhibition of recombinant human N-terminal GST-tagged Haspin expressed in baculovirus expression system at 5 uM relative to control; how it was run: as §2
T5 sequence (whole entry): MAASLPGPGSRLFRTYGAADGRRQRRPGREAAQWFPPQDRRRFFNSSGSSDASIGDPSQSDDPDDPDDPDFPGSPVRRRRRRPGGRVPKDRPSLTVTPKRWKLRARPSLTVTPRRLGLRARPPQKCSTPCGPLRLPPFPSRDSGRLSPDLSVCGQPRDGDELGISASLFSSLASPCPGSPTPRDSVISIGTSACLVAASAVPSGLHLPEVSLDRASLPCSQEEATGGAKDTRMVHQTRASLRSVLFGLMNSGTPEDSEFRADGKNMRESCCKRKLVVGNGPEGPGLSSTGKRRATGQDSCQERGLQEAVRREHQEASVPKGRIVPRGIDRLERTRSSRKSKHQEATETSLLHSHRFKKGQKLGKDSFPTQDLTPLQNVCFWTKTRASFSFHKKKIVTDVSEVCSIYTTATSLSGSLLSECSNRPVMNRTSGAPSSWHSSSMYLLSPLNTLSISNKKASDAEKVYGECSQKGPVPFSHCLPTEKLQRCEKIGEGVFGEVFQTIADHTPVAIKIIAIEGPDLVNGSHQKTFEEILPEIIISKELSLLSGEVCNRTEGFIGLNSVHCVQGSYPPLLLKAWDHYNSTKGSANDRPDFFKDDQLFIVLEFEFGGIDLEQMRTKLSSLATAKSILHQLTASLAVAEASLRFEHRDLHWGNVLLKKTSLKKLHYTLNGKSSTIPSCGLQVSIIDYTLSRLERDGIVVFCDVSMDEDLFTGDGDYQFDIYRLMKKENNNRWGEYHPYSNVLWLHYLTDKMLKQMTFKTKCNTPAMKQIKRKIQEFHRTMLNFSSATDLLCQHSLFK

[14] = target: T2, Dual specificity tyrosine-phosphorylation-regulated kinase 1A; assay: Inhibition of recombinant human N-terminal His6-tagged Dyrk1A catalytic domain expressed in Escherichia coli BL21 (DE3) at 5 uM using KKISGRLSPIMTEQ-NH2 peptide as substrate in presence of [gamma-32P]-ATP relative to control; how it was run: as §2
[15] = target: T4, Dual specificity protein kinase CLK1; assay: Inhibition of recombinant GST-tagged human CLK1 expressed in Escherichia coli at 5 uM using RSRSRSRSR peptide as substrate in presence of [gamma-32P]-ATP
[16] = target: SRSF protein kinase 1 (Homo sapiens) (UniProt Q96SB4); assay: Inhibition of full length recombinant human His-tagged SRPK1 expressed in baculovirus expression system at 5 uM relative to control; how it was run: as §2
[17] = Drug metabolism in human liver S9 fraction assessed as CYP450-mediated metabolite formation by measuring parent compound remaining at 0.3 uM after 60 mins by LC-MS/MS analysis; assay type: ADME, subcellular; settings: s9, 1 h
How it was run: (§3)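 Pooled human liver S9 fraction incubated with compound at 37 °C. Samples taken at 0, 15, 30 and 60 min, and parent compound quantified by MS. Half-life and parent compound remaining derived from these measurements.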

[18] = Half life in human liver S9 fraction assessed as CYP450-mediated compound degradation at 0.3 uM after 15 to 60 mins by LC-MS/MS analysis; assay type: ADME, subcellular; how it was run: as §3
[19] = target: Serine/threonine-protein kinase pim-1 (Homo sapiens) (UniProt P11309); assay: Inhibition of full length recombinant human His-tagged PIM1 expressed in baculovirus expression system at 5 uM relative to control; how it was run: as §2

O=C(Nc1nc2ccc(O)cc2s1)Oc1ccccc1
inhibition [1]: 0%

COc1ccc2nc(NC(=O)NCCCN3CCN(C)CC3)sc2c1
inhibition [1]: 0%

COc1ccc2nc(NC(=O)Nc3ccc(C(=O)NCc4ccccc4)cc3)sc2c1
inhibition [1]: 0%

O=C(Nc1cccc(O)c1)Nc1nc2ccc(O)cc2s1
IC50 [2]: 134 nM | inhibition [1]: 54.6% | IC50 [3]: 370 nM

O=C(Cc1cccc(O)c1)Nc1nc2ccc(O)cc2s1
inhibition [1]: 0%

O=C(Nc1ccccc1)Nc1nnc(-c2ccncc2)s1
inhibition [1]: 12%

COc1ccc2nc(NC(=O)NCCN3CCOCC3)sc2c1
inhibition [1]: 0%

COc1ccc2nc(NC(=O)Oc3ccccc3)sc2c1
inhibition [1]: 0%

COc1ccc2nc(NC(=O)Nc3ccc(C(=O)N4CCN(C)CC4)cc3)sc2c1
inhibition [1]: 0%

CN1CCN(C(=O)c2ccc(NC(=O)Nc3nc4ccc(O)cc4s3)cc2)CC1
inhibition [4]: 45% | inhibition [5]: 13% | inhibition [6]: 50% | inhibition [7]: 9% | Ratio IC50 [8]: > 7 | Ratio IC50 [9]: 16 | inhibition [10]: 2% | inhibition [11]: 39% | IC50 [12]: 730 nM | inhibition [13]: 1% | inhibition [14]: 85% | inhibition [15]: 72% | IC50 [2]: 95 nM | inhibition [16]: 5% | Stability [17]: 88% | half-life at 0.3 µM [18]: > 60 min | inhibition [1]: 21% | IC50 [3]: 1510 nM | inhibition [19]: 29%

C[C@]12CC[C@H]3[C@@H](CCC4=CC(=O)CC[C@@]43C)[C@@H]1CC[C@@H]2O [TESTOSTERONE]
half-life at 0.3 µM [18]: 9.6 min

COc1cccc(CC(=O)Nc2nc3ccc(OC)cc3s2)c1
inhibition [1]: 25%

O=C(Nc1ccc(C(=O)NCc2ccccc2)cc1)Nc1nc2ccc(O)cc2s1
IC50 [2]: 63 nM | half-life at 0.3 µM [18]: 33 min | inhibition [1]: 69% | IC50 [3]: 130 nM

COc1ccc2nc(NC(=O)Nc3ccc(C(=O)O)cc3)sc2c1
inhibition [1]: 0%

COc1ccc2nc(NC(=O)Nc3ccccc3)sc2c1
inhibition [1]: 0%

O=C(Nc1ccccc1)Nc1nc2ccc(O)cc2s1
IC50 [2]: 163 nM | inhibition [1]: 43.6% | IC50 [3]: 710 nM
